Assay results collected from several papers.
Protocols differ between the studies behind these lines.
Observed: cell growth or viability

CCCCCCCCCCCCCCCCCCOc1ccccc1CC(=O)OCC[N+]1(C)CCCC1
inhibition (NCI-H522; SRB; 10 µM): 93.2%

COc1ccc(NC(=O)Nc2ccc(-c3cn(Cc4ccc(C)cc4)nn3)cc2)cc1
viability (A549; CCK-8; 50 µM; 72 h): 76.2%

COc1ccc2oc(-c3ccc4nc(N)oc4c3)c/c(=N\c3ccccc3NC(=O)CCN)c2c1
inhibition (A549; CCK-8; 1 µM): 39.1%

CCCCCCCCCCCCCCCCCCOc1ccccc1CC(=O)OCC[N+](C)(C)C
inhibition (NCI-H522; SRB; 10 µM): 97.8%

COc1ccc(NC(=O)Nc2cccc(-c3cn(Cc4ccc(C)cc4)nn3)c2)cc1
viability (A549; CCK-8; 50 µM; 72 h): 190%

CCCCCCCCCCCCCCCCCCOCC(COP(=O)([O-])OCC[N+](C)(C)C)OC (centres unmarked)
inhibition (NCI-H522; SRB; 10 µM): 27%

O=C(Nc1ccc(Cl)cc1)Nc1cccc(-c2cn(Cc3cccc(Cl)c3)nn2)c1
viability (A549; CCK-8; 50 µM; 72 h): 166%

CCCCCCCCCCCCCCCCCCOc1ccc(CC(=O)OCC[N+](C)(C)C)cc1
inhibition (NCI-H522; SRB; 10 µM): 4.28%

CCCS(=O)(=O)Oc1cc(C=NNC(=O)c2nc3ccccc3s2)ccc1OC
cell death (PC-3; MTT; 100 µM; 48 h): 33%

O=C(NCc1cn(Cc2ccc(Cl)cc2)nn1)Nc1ccc(Cl)cc1
viability (A549; CCK-8; 50 µM; 72 h): 67.6%

CCCCCCCCCCCCCCCCCCOc1ccccc1CC(=O)OCC[N+](CC)(CC)CC
inhibition (NCI-H522; SRB; 10 µM): 89.5%

Cc1nc(Nc2ncc(C(=O)Nc3c(C)cccc3Cl)s2)cc(N2CC[C@H](O)C2)n1
inhibition (MEG-01; ATP luminescence; 10 µM; 72 h): 93%

CN(C)CCNC(=O)c1ccc(-c2nc3ccc4[nH]ncc4c3c3c2CCCC3)c(F)c1
GI50 (EOL1; 72 h): 42 nM

O=C(Nc1ccccc1/N=c1\cc(-c2ccc3c(c2)OCO3)oc2ccccc12)N1CCNCC1
inhibition (A549; CCK-8; 1 µM): -6.54%

CCCCCCCCCCCCCCCCCCOc1ccc(CC(=O)OCC[N+](CC)(CC)CC)cc1
inhibition (NCI-H522; SRB; 10 µM): 26.6%

O=C(NN=Cc1ccc(O)cc1)c1nc2ccccc2s1
cell death (PC-3; MTT; 100 µM; 48 h): 39.6%

CCCCCCCCCCCCCCCCCCOc1ccc(CC(=O)OCC[N+]2(C)CCCCC2)cc1
inhibition (NCI-H522; SRB; 10 µM): 10.8%

NCC(=O)Nc1ccccc1/N=c1\cc(-c2ccc3c(c2)OCCO3)oc2ccccc12
inhibition (A549; CCK-8; 1 µM): -0.04%

CC(C)(C)c1cc(NC(=O)Nc2ccc(-c3cn4c(n3)sc3cc(OCCN5CCOCC5)ccc34)cc2)no1
GI50 (EOL1; 72 h): < 0.1 nM

CCCCCCCCCCCCCCCCCCOc1ccc(CC(=O)OCC[N+]2(C)CCCC2)cc1
inhibition (NCI-H522; SRB; 10 µM): 3.23%

COc1ccc(NC(=O)Nc2ccc(-c3cn(Cc4ccc(Br)cc4)nn3)cc2)cc1
viability (A549; CCK-8; 50 µM; 72 h): 101%

CN(C)CCNC(=O)c1ccc(-c2nc3ccc4[nH]ncc4c3c3c2CCCCC3)cc1
GI50 (EOL1; 72 h): 143 nM

Cc1nc(NC(=O)N2CCC[C@H]2C(N)=O)sc1-c1ccnc(C(C)(C)C(F)(F)F)c1
EC50 (NCI-H1048; ATP luminescence; 5 days): 611 nM

COc1ccc(C=NNC(=O)c2nc3ccccc3s2)cc1OS(C)(=O)=O
cell death (PC-3; MTT; 100 µM; 48 h): 44.5%

COc1ccc2/c(=N/c3ccccc3NC(=O)[C@@H](N)C(C)(C)C)cc(-c3ccc4c(c3)OCO4)oc2c1
inhibition (A549; CCK-8; 1 µM): -3.68%

O=C(Nc1ccc(Cl)cc1)Nc1ccc(-c2cn(Cc3ccc(Cl)cc3)nn2)cc1
viability (A549; CCK-8; 50 µM; 72 h): 79.6%

NCC(=O)Nc1ccccc1/N=c1\cc(-c2ccc3c(c2)OCCO3)oc2cc(F)ccc12
inhibition (A549; CCK-8; 1 µM): -1.67%

C=C(NC(=O)C(=C)NC(=O)c1csc(C2=N[C@@H]3c4csc(n4)[C@H]4NC(=O)c5csc(n5)[C@H]([C@](C)(O)[C@@H](C)O)NC(=O)[C@H]5CSC(=N5)/C(=C/C)NC(=O)[C@H]([C@@H](C)O)NC(=O)c5csc(n5)[C@]3(CC2)NC(=O)[C@H](C)NC(=O)C(=C)NC(=O)[C@H](C)NC(=O)[C@H]([C@@H](C)CC)N[C@@H]2C=Cc3c([C@H](C)O)cc(nc3[C@H]2O)C(=O)O[C@@H]4C)n1)C(N)=O
EC50 (PC-3): 54600 nM

Oc1cccc(-c2nc(N3CCOCC3)c3oc4ncccc4c3n2)c1
inhibition (A549; CCK-8; 1 µM): 20.4%

COc1ccc(NC(=O)NCc2cn(Cc3ccc(Cl)cc3)nn2)cc1
viability (A549; CCK-8; 50 µM; 72 h): 80.9%

CCc1nc(C(N)=O)c(Nc2ccc(N3CCC(N4CCN(C)CC4)CC3)c(OC)c2)nc1NC1CCOCC1
GI50 (EOL1; 72 h): 70 nM

COc1ccc2/c(=N/c3ccccc3NC(=O)CN)cc(-c3ccc4c(c3)OCCO4)oc2c1
inhibition (A549; CCK-8; 1 µM): 0.19%

COc1ccc(NC(=O)NCc2cn(Cc3ccc(Br)cc3)nn2)cc1
viability (A549; CCK-8; 50 µM; 72 h): 96.4%

O=C(Nc1ccccc1/N=c1\cc(-c2ccc3c(c2)OCO3)oc2ccccc12)N1CCOCC1
inhibition (A549; CCK-8; 1 µM): 13.8%

Cc1n[nH]c2ccc3nc(-c4ccc(C(=O)NCCN(C)C)cc4)c4c(c3c12)CCCCC4
GI50 (EOL1; 72 h): 107 nM
